Data published in ChEMBL document CHEMBL1122268, “Mechanism of action of 2',5-difluoro-1-arabinosyluracil” (J Med Chem, 1983).
Blank lines part the entries; values can stand above or below the compound they belong to.

Legend:
Lacticaseibacillus casei = assay: Inhibition of dTMP synthetase in the absence of CH2-H4 folate Lactobacillus casei; assay type: functional
L5178Y = assay: The growth inhibition of L5178Y cell line; assay type: functional, cell-based; conditions: Mus musculus
P815 = assay: The growth inhibition of P815 cell line; assay type: functional, cell-based; conditions: Mus musculus
S49 [1] = assay: The growth inhibition of S-49 mouse lymphoma cells; assay type: functional, cell-based
Procedure, shortened: (§1)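 S-49 or thymidine kinase-deficient S-49/TK⁻ cells in 1 mL DMEM with 10% heat-inactivated horse serum plus inhibitor, 37 °C, 10% CO2, 72 h; cell density counted daily by Coulter counter; EC50 = concentration halving growth rate relative to untreated controls.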

S49 [2] = assay: Reduction of deoxy-Adenosinetriphosphate pool after 1 hour incubation in S-49 cells(2 X 10e 5) at a concentration of 16.5 uM; assay type: functional, Mus musculus
Procedure, shortened: (§2)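 Mouse lymphoma S-49 suspension cultures at 2 × 10^5 cells/mL in DMEM with 10% heat-inactivated horse serum, 37 °C, exposed to 16.5 μM drug; dATP, dCTP, dGTP, dTTP pool sizes measured at 1 h (dTTP also 4 h), expressed as percent of original value.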

S49 [3] = assay: Reduction of deoxy-[…] pool after 1 hour incubation in S-49 cells(2 X 10e 5) at a concentration of 16.5 uM; assay type: functional, Mus musculus; procedure, shortened: as §2
S49 [4] = assay: Reduction of deoxy-Thymidinetriphosphate pool after 1 hour incubation in S-49 cells(2 X 10e 5) at a concentration of 16.5 uM; assay type: functional, Mus musculus; procedure, shortened: as §2
S49 [5] = assay: Reduction of deoxy-Thymidinetriphosphate pool after 4 hour incubation in S-49 cells(2 X 10e 5) at a concentration of 16.5 uM; assay type: functional, Mus musculus; procedure, shortened: as §2
S49 [6] = assay: Reduction of deoxy-Cytidinetriphosphate pool after 1 hour incubation in S-49 cells(2 X 10e 5) at a concentration of 16.5 uM; assay type: functional, Mus musculus; procedure, shortened: as §2
S49 [7] = assay: The growth inhibition of thymidine kinase deficient S-49 cells; assay type: functional, cell-based; conditions: Mus musculus; procedure, shortened: as §1
[8] = system: Thymidylate synthase (Lactobacillus casei); assay: Rate constant for the inactivation of DTMP synthetase in the presence of cofactor CH2-H4 folate

Ki (Lacticaseibacillus casei): 2.3 µM
SMILES: O=c1ccn([C@H]2C[C@H](O)[C@@H](COP(=O)(O)O)O2)c(=O)[nH]1 [DEOXYURIDINE MONOPHOSPHATE]

Rate constant [8]: 2.4 min⁻¹
SMILES: O=c1[nH]c(=O)n([C@H]2O[C@@H](CO)[C@H](O)[C@H]2F)cc1F
EC50 (L5178Y): 3.8 µM
EC50 (P815): 2.6 µM
EC50 (S49 [1]): 3.3 µM
Decrease (S49 [2]): 90%
Decrease (S49 [3]): < 20%
Decrease (S49 [4]): 80%
Decrease (S49 [5]): 40%
Increase (S49 [6]): 172%
EC50 (S49 [7]): 400 µM

Ki (Lacticaseibacillus casei): 0.19 µM
SMILES: O=c1[nH]c(=O)n([C@H]2C[C@H](O)[C@@H](COP(=O)(O)O)O2)cc1Cl

Ki (Lacticaseibacillus casei): 3.3 µM
SMILES: O=c1[nH]c(=O)n([C@@H]2O[C@H](COP(=O)(O)O)[C@@H](O)[C@@H]2F)cc1F
